Laboratory results reported in ChEMBL document CHEMBL1131287, “Design, synthesis, and biological activities of potent and selective somatostatin analogues incorporating novel peptoid residues” (J Med Chem, 1998).
Square brackets hold non-standard residues; d marks the D form. Peptide text beside a SMILES is read from it.

Legend:
Assay type in all cases: cell-based
[1] = molecular target: T1, Somatostatin receptor type 5 (Homo sapiens, UniProt P35346); experiment: In vitro inhibition of radioligand binding to human Somatostatin receptor type 5 expressed in CCL-39 cells.
T1 sequence (P35346 whole entry): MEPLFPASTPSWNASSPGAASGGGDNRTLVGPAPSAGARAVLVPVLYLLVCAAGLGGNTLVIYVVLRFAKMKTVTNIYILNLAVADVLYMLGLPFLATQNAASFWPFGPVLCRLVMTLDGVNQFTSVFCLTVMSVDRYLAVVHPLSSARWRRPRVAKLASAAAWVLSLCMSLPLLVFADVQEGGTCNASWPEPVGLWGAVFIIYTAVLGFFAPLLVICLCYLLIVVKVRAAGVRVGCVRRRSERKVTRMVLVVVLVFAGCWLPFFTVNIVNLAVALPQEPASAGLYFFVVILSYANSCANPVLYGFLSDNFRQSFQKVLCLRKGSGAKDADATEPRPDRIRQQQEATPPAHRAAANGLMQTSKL
How it was run: (§1)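 Competition binding on cell or membrane homogenates in 10 mM HEPES pH 7.5 with 0.5% BSA, 5 mM MgCl2 and 5 μg/mL bacitracin, 1 h at room temperature. Nonspecific binding with 1 μM SRIF14. Gamma counting, triplicates, nonlinear regression, reported as pKD.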

[2] = molecular target: T2, Somatostatin receptor type 4 (Homo sapiens, UniProt P31391); experiment: In vitro inhibition of radioligand binding to human somatostatin receptor (hsst4) expressed in CHO-K1 cells.
T2 sequence (P31391 whole entry): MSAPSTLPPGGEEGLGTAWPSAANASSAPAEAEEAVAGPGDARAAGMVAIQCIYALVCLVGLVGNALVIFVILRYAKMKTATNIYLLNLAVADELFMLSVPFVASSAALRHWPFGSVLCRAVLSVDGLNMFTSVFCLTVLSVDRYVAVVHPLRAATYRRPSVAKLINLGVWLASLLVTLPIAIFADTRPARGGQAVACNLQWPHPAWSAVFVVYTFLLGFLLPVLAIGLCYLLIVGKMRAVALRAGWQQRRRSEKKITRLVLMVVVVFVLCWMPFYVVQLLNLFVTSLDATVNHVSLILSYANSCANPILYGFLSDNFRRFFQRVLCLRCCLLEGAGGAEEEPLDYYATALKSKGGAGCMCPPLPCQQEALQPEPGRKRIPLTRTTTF
How it was run: (§2)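 Membranes from CHO-K1 clones stably expressing the hsst subtype (pCMV, G418-selected), washed in 50 mM Tris-HCl. Stopped by PEI-treated GF/C filtration. Specific binding was defined against 1000 nM SRIF-14.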

[3] = molecular target: T1, Somatostatin receptor type 5; experiment: In vitro inhibition of radioligand binding to human Somatostatin receptor type 5 expressed in CHO-K1 cells.; how it was run: as §2
[4] = molecular target: T3, Somatostatin receptor type 1 (Homo sapiens, UniProt P30872); experiment: In vitro inhibition of radioligand binding to human somatostatin receptor (hsst1) expressed in CHO-K1 cells.; how it was run: as §2
T3 sequence (P30872 whole entry): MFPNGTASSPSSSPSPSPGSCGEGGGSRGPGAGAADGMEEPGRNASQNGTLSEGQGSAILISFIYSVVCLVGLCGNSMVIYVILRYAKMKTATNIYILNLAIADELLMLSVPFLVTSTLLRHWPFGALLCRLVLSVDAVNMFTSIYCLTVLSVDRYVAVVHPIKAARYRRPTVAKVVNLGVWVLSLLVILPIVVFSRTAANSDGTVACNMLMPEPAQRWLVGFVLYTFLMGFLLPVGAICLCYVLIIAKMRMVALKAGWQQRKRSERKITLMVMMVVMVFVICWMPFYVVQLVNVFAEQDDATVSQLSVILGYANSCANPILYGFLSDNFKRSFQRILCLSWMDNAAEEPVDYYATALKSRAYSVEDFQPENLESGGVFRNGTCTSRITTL

[5] = molecular target: T4, Somatostatin receptor type 2 (Homo sapiens, UniProt P30874); experiment: In vitro inhibition of radioligand binding to human somatostatin receptor (hsst2) expressed in CHO-K1 cells.
T4 sequence (P30874 whole entry): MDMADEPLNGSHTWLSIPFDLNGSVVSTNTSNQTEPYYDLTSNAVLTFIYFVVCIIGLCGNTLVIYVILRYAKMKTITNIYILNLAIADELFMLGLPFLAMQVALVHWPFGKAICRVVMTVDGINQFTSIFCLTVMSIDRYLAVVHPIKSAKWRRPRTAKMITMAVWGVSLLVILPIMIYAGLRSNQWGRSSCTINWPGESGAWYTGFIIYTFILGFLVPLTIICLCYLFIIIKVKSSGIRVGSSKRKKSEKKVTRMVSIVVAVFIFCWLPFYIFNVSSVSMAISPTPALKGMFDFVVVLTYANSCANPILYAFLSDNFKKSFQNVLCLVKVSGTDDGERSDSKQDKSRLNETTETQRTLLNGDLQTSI
How it was run: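 hsst2 stably expressed in CHO-K1 cells; washed membranes were used. Radioligand was 0.05 nM [125I]MK-678, incubated 90 min at 25 °C in 50 mM HEPES pH 7.4 buffer with BSA, MgCl2 and protease inhibitors. Filtered on PEI-soaked GF/C filters. Specific binding was defined against 1000 nM MK-678.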

[6] = molecular target: T2, Somatostatin receptor type 4; experiment: In vitro inhibition of radioligand binding to human somatostatin receptor (hsst4) expressed in CHO cells.; how it was run: as §1
[7] = molecular target: T5, Somatostatin receptor type 3 (Homo sapiens, UniProt P32745); experiment: In vitro inhibition of radioligand binding to human somatostatin receptor (hsst3) expressed in CHO cells.; how it was run: as §1
T5 sequence (P32745 whole entry): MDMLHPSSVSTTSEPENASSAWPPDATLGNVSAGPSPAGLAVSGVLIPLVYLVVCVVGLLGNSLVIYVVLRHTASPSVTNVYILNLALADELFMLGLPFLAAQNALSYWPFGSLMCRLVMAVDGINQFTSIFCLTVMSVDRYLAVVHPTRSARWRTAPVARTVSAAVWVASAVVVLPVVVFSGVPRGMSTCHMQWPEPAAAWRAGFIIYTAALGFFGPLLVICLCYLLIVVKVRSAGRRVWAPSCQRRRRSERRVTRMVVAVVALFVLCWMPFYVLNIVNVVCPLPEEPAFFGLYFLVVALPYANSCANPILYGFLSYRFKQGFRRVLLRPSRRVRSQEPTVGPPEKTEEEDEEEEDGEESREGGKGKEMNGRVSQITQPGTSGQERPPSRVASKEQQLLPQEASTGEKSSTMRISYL

[8] = molecular target: T5, Somatostatin receptor type 3; experiment: In vitro inhibition of radioligand binding to human somatostatin receptor (hsst3) expressed in CHO-K1 cells.; how it was run: as §2
[9] = molecular target: T4, Somatostatin receptor type 2; experiment: In vitro inhibition of radioligand binding to human somatostatin receptor (hsst2) expressed in CHO cells.; how it was run: as §1
[10] = molecular target: T3, Somatostatin receptor type 1; experiment: In vitro inhibition of radioligand binding to human somatostatin receptor (hsst1) expressed in hSF6 cells.; how it was run: as §1

Kd ([1]; ccl-39) [nM]	Ki ([2]; cho-k1) [nM]	Ki ([3]; cho-k1) [nM]	Ki ([4]; cho-k1) [nM]	Ki ([5]; cho-k1) [nM]	Kd ([6]; cho) [nM]	Kd ([7]; cho) [nM]	Ki ([8]; cho-k1) [nM]	Kd ([9]; cho) [nM]	Kd [10] [nM]	Kd [1] [nM]	Ki [2] [nM]	Ki [3] [nM]	Ki [4] [nM]	Ki [5] [nM]	Kd [6] [nM]	Kd [7] [nM]	Ki [8] [nM]	Kd [9] [nM]	SMILES
288	> 1000	33.5	> 1000	2.33	4170	407	425	2.04	3550										C[C@H](c1ccccc1)N1CC(=O)N[C@@H](Cc2ccccc2)C(=O)N[C@H](Cc2c[nH]c3ccccc23)C(=O)N[C@@H](CCCCN)C(=O)N[C@@H]([C@@H](C)O)C(=O)N[C@@H](Cc2ccccc2)C1=O
									4570	7.6	> 1000	25	> 1000	5.1	8910	525	129	0.76	C[C@@H](O)[C@@H]1NC(=O)[C@H](CCCCN)NC(=O)[C@@H](Cc2c[nH]c3ccccc23)NC(=O)[C@H](Cc2ccccc2)NC(=O)[C@@H]2CCCN2C(=O)[C@H](Cc2ccccc2)NC1=O (cyclo(PF[dW]KTF))
69	> 1000	101	> 1000	6.98	4680	282	253	2.95	7080										C[C@@H](O)[C@@H]1NC(=O)[C@H](CCCCN)NC(=O)[C@@H](Cc2c[nH]c3ccccc23)NC(=O)[C@H](Cc2ccccc2)NC(=O)CN(Cc2ccccc2)C(=O)[C@H](Cc2ccccc2)NC1=O
115	987	87	> 1000	29.5	2630	339	797	6.17	13200										C[C@@H](O)[C@@H]1NC(=O)[C@H](CCCCN)NC(=O)[C@@H](Cc2c[nH]c3ccccc23)NC(=O)[C@H](Cc2ccccc2)NC(=O)CN([C@@H](C)c2ccccc2)C(=O)[C@H](Cc2ccccc2)NC1=O
